SMILES strings stand for the structures.

In general, IC50 refers to the concentration at which inhibition is half-maximal. Low readings indicate higher potency, high ones lower potency.

Test [1] is filed under the species Homo sapiens. As to the kind of experiment: Compound was evaluated for the inhibition of,IL-1beta biosynthesis. The class given is functional. Summed up:
(§1)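 Human blood monocytes were isolated by ficoll-hypaque then elutriation and plated at 2×10^6 cells/mL in RPMI 1640 + 5% FBS. Compound in DMSO was added at 10, 3, 1, 0.3 and 0.1 μM for 1 h. Cells were then stimulated with Salmonella typhimurium LPS for about 20 h. Supernatant IL-1 was measured by ELISA and viability by MTT.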

Test [2] concerns Crotalus adamanteus. Nature of the test: Compound was evaluated for the inhibition of,PLA2. The class given is functional.
Test [3] deals with Cyclooxygenase (Bos taurus) (UniProt O62664+O62698).
The nature of test [4]: Inhibition of IL-1 beta biosynthesis in human monocytes. The class given is functional, cell-based. Summed up:
as §1

Test [5] deals with T1, Polyunsaturated fatty acid 5-lipoxygenase (Rattus norvegicus, UniProt P12527).
T1 sequence (P12527 whole entry): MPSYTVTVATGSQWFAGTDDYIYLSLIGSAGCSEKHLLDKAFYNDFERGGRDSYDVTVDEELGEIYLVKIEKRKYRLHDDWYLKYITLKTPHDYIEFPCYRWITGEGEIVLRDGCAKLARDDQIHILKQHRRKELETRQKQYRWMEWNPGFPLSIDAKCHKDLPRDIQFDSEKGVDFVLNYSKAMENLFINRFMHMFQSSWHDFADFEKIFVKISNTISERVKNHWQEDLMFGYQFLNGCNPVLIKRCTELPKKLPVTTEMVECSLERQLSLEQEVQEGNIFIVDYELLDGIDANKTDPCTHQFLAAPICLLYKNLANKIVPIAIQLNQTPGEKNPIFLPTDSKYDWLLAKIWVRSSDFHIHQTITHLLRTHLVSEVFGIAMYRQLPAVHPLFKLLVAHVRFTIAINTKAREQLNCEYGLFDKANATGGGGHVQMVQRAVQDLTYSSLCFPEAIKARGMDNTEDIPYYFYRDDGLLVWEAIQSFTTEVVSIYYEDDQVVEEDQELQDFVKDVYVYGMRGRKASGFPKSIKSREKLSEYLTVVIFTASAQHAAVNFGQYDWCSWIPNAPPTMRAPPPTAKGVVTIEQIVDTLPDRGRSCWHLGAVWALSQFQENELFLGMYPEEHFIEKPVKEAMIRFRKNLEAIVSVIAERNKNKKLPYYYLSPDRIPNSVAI
Nature of the test: inhibitory activity against 5-lipoxygenase in rat basophilic leukemia cell line. The class given is cell-based, RBL-1.

The target in test [6] is Interleukin-1 beta (Homo sapiens) (UniProt P01584). As to the kind of experiment: Compound was evaluated for the inhibition of IL-1 beta release by human monocytes.
Sequence of Interleukin-1 beta (Homo sapiens) (P01584 whole entry, looked up): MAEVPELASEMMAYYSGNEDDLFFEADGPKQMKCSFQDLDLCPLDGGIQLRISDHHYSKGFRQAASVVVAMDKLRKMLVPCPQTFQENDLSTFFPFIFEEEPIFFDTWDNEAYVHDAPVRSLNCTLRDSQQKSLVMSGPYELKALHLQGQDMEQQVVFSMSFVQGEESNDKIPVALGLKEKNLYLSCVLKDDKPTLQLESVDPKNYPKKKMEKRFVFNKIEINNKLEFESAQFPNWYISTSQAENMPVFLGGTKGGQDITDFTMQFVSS
The target in test [7] is T2, Polyunsaturated fatty acid 5-lipoxygenase (Rattus norvegicus) (UniProt P12527).
T2 sequence (whole entry): T1 sequence (P12527 whole entry)
Nature of the test: Compound was evaluated for the inhibition of 5-LO (lipoxygenase). The class given is functional. Summed up:
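Enzyme source was a 1000g supernatant of homogenized RBL-1 cells, dosed to give 3300–3800 dpm net 5-HETE (9–20 μg cell protein/assay). Compound in 5% DMSO/0.2 M Tris pH 8.5 was preincubated with enzyme for 5 min at 37 °C in pH 7.0 phosphate buffer (EDTA, gelatin, glutathione, CaCl2, indomethacin). Then 0.042 mM [14C]arachidonic acid (final) was added, 2 min. Duplicates; IC50 by linear regression over three concentrations.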

In test [8] the test system is Crotalus adamanteus. As to the kind of experiment: Compound was evaluated for the inhibition of PLA2. The class given is functional.
For test [9], the species on record is Homo sapiens. As to the kind of experiment: Compound was evaluated for the inhibition of, IL1-beta biosynthesis. The format is functional. Summed up:
as §1

For test [10], the target named is T2, Polyunsaturated fatty acid 5-lipoxygenase (Rattus norvegicus).
Test [11] relates to Crotalus adamanteus. As to the kind of experiment: Compound was evaluated for the inhibition of, PLA2. The class given is functional.
The target in test [12] is T2, Polyunsaturated fatty acid 5-lipoxygenase (Rattus norvegicus). The source holds these as a separate data set.

Take `CC(c1cc2ccccc2s1)N(O)C(N)=O` (stereo unspecified) [ZILEUTON]: the ID50 was >30 µM in the test filed under Homo sapiens [1], > 1000 µM in the test with Crotalus adamanteus [2] and > 750 µM in [3].
As to `O=C(/C=C\N(O)Cc1ccc(-c2ccccc2)cc1)C1CC1`, the values for the IC50 in [4] and in test [5] were > 10 µM and 1.2 µM, respectively.
Regarding `O=C(/C=C\N(O)Cc1ccccc1)c1ccc(Cl)cc1`, the ID50 is 2.1 µM in [6], 1.5 µM in [7], > 1000 µM in the test on Crotalus adamanteus [8] and > 750 µM in test [3]. Besides, the IC50 in [4] was determined as 2.1 µM; in [5], 1.5 µM.
On to `CN(O)/C=C(\C(=O)c1ccccc1)c1ccccc1`, for which the IC50 in test [5] is > 25 µM.
For the molecule `O=C(/C=C\N(O)C1CCCCC1)c1ccc2ccccc2c1`, the IC50 in test [4] is > 10 µM; in [5], 2.6 µM.
On the same counts, the results for `CC(=O)ON(/C=C\C(=O)c1ccc(F)cc1)Cc1ccccc1` are > 10 µM and > 25 µM.
Turning to `O=C(/C=C\N(O)Cc1ccccc1)c1c(Cl)cccc1Cl`, the IC50 in test [4] was > 10 µM; in [5], 1.7 µM.
The corresponding values for `CC(=O)ON(/C=C\C(=O)c1ccc(-c2ccccc2)cc1)Cc1ccccc1` are > 10 µM and > 25 µM.
On the same counts, the results for `O=C(/C=C\N(O)c1ccccc1)c1ccc(F)cc1` are > 10 µM and 0.2 µM.
Take `CC(=O)ON(/C=C\C(=O)c1ccc(Cl)cc1)Cc1ccccc1`: the IC50 in [4] is > 10 µM; in [5] it was > 25 µM.
For `O=C(/C=C\N(O)c1ccccc1)c1ccc2ccccc2c1`, the midpoint of inhibition in [5], the IC50, lay at 0.81 µM.
For the molecule `CC(C)(C)C(=O)/C=C\N(O)Cc1ccccc1`, the IC50 in [4] is > 10 µM; in [5], 5 µM.
Regarding `O=C1CCN(c2ccccc2)N1` [PHENIDONE], the ID50 was >30 µM in the test filed under Homo sapiens [9], 0.48 µM in [10], > 1000 µM in the test with Crotalus adamanteus [11] and 6.9 µM in [3].
In test [5], `CN(O)/C=C\C(=O)c1ccc(OCc2ccccn2)cc1` returned an IC50 of 10 µM.
Take `O=C(/C=C\N(O)Cc1ccccc1)c1ccc(Cl)c(Cl)c1`: the IC50 amounted to 3.6 µM in test [4] and 0.61 µM in test [5].
The corresponding values for `CN(O)/C=C\C(=O)c1ccc2ccccc2c1` are > 10 µM and 1.8 µM.
As for `O=C(/C=C\N(O)Cc1ccccc1)c1ccc2ccccc2c1`, the IC50 in test [4] was found to be 5.4 µM.
In the case of `CC(=O)N(/C=C\C(=O)C(C)(C)C)OCc1ccccc1`, the half-maximal inhibitory concentration (IC50) in [5] is > 25 µM.
Take `O=C(/C=C\N(O)Cc1ccccc1)c1ccc(-c2ccccc2)cc1`: the 50% inhibitory concentration (IC50) in [4] amounted to 3.6 µM; in test [5], 0.25 µM.
The corresponding values for `CN(O)/C=C\C(=O)c1ccc(Cl)cc1` are > 10 µM and 0.55 µM.
For the molecule `COc1ccccc1C(=O)/C=C\N(Cc1ccccc1)OC`, the half-inhibitory concentration (IC50) in test [5] is > 25 µM.
For the molecule `C/C(=C/N(C)O)C(=O)c1ccc(OCc2ccccc2)cc1`, in [5], the IC50 worked out at 8.9 µM.
With `CN(O)/C=C\C(=O)c1ccc([N+](=O)[O-])cc1`, the IC50 in test [4] was > 10 µM; in test [5], 1.5 µM.
Turning to `O=C(/C=C\NOCc1ccccc1)c1ccc(-c2ccccc2)cc1`, the IC50 in [5] is > 25 µM.
Consider `COC(=O)/C=C\N(O)Cc1ccc(OCc2ccccc2)cc1`, for which the IC50 in [5] was found to be 4.8 µM.
Turning to `O=C(/C=C\N(O)Cc1ccc2ccccc2c1)c1ccc(F)cc1`, the figures for the IC50 in test [4] and in [5] were 7.7 µM and 0.4 µM, respectively.
Consider `COc1ccccc1/C(O)=C/C=N/OCc1ccccc1`, for which the IC50 in test [5] is > 25 µM.
On the same count and under the same terms, as for `CCCCCCCCCCN(O)/C=C\C(=O)c1ccc(F)cc1`, the figure is 13 µM; as for `CC(=O)ON(/C=C\C(=O)C(C)(C)C)Cc1ccccc1`, > 25 µM; as for `O=C(/C=C\NOCc1ccccc1)c1ccc(F)cc1`, > 25 µM.
Consider `O=C(/C=C\N(O)Cc1ccccc1)c1ccc([N+](=O)[O-])cc1`, for which the IC50 in test [4] was found to be 1.7 µM; in [5], 2.5 µM.
In test [5], `CCc1c(N(O)/C=C\C(=O)c2ccc3ccccc3c2)ccc2ccccc12` displayed an IC50 of 0.75 µM.
Regarding `O=C(/C=C\N(O)Cc1ccc2ccccc2c1)C1CC1`, the values for the IC50 in test [4] and in test [5] were 9.9 µM and 1.5 µM, respectively.
On the same counts, the results for `CC(=O)ON(/C=C\C(=O)c1ccc([N+](=O)[O-])cc1)Cc1ccccc1` are > 10 µM and > 25 µM.
Turning to `CON(/C=C\C(=O)c1ccc(F)cc1)Cc1ccccc1`, the values for the IC50 in test [4] and in test [5] were > 10 µM and > 25 µM, respectively.
On to `CC(=O)ON(C)/C=C\C(=O)c1ccc(OCc2ccccc2)cc1`, for which, in test [5], the IC50 was > 25 µM.
`CN(O)/C=C\C(=O)c1cc(C(F)(F)F)cc(C(F)(F)F)c1` showed an IC50 in [5] of 0.91 µM.
As for `CN(O)/C=C\C(=O)c1ccc(-c2ccccc2)cc1`, in [4], the IC50 is > 10 µM.
For the molecule `CC(=O)ON(C)/C=C\C(=O)c1ccc(Cl)cc1`, the IC50 in test [5] is > 25 µM.
With `O=C(/C=C\N(O)Cc1ccccc1)c1ccc(F)cc1`, the ID50 is 2.8 µM in [6], > 1000 µM in the test on Crotalus adamanteus [8] and > 750 µM in test [3]. Besides, half-maximal inhibition in test [4] (IC50) was put at 2.8 µM.
With `CC(=O)ON(C)/C=C\C(=O)c1ccc(-c2ccccc2)cc1`, the IC50 in test [5] is > 25 µM.
`O=C(/C=C\N(O)Cc1ccc(Oc2ccccc2)cc1)C1CC1`: the figures for the IC50 in test [4] and in [5] were > 10 µM and 1.4 µM, respectively.
In the case of `CC(=O)ON(C)/C=C\C(=O)c1ccc([N+](=O)[O-])cc1`, the IC50 in [5] is > 25 µM.
As to `CSc1ccc(C(=O)/C(=C\N(C)O)c2ccc(F)cc2)cc1`, the half-maximal inhibitory concentration (IC50) in test [5] was > 25 µM.
On to `O=C(/C=C\N(O)CCc1ccccc1)c1ccc(F)cc1`, for which the IC50 in [4] is > 10 µM; in test [5], 0.12 µM.
For the molecule `C/C(=C/C(=O)c1ccc(F)cc1)N(O)Cc1ccccc1`, half-maximal inhibition in test [5] (IC50) required 0.25 µM.
The same measure, in the same setting: as for `CN(O)/C=C\C(=O)c1ccc(OCc2ccccc2)cc1` [listing 1 of 2 here], the figure is 1.9 µM.
In the case of `O=C(/C=C\N(O)Cc1ccccc1)c1ccncc1`, the figures for the IC50 in test [4] and in test [5] were 8.9 µM and 2 µM, respectively.
`O=C(/C=C\N(O)Cc1ccc(-c2ccccc2)cc1)c1ccsc1`: the IC50 in test [5] was found to be 3 µM.
The same measure, in the same setting: as for `COc1ccc(C(=O)/C(=C\N(C)O)c2ccc(OC)cc2)cc1`, the figure is > 25 µM.
As for `O=C(/C=C\N(O)Cc1ccc(OCc2ccccc2)cc1)C1CC1`, the IC50 in test [5] came out at 2.6 µM.
Take `CN(O)/C=C\C(=O)c1ccc(OCc2ccccc2)cc1` [listing 2 of 2 here]: the figures for the IC50 in [4] and in [5] were > 10 µM and 1.1 µM, respectively.
On the same counts, the results for `CN(O)/C=C\C(=O)c1ccc(F)cc1` are 5.5 µM and 5 µM.
The corresponding values for `O=C(/C=C\N(O)C1CCCCC1)c1ccc(F)cc1` are > 10 µM and 0.27 µM.
Consider `CC(C)(C)/C(O)=C/C=N/OCc1ccccc1`, for which the IC50 in test [5] was > 25 µM.
`CN(O)/C=C\C(=O)Sc1ccc2ccccc2c1`: the figures for the IC50 in test [4] and in test [5] were > 10 µM and 0.24 µM, respectively.
As for `O=C(/C=C\N(O)Cc1ccc(-c2ccccc2)cc1)c1cccs1`, the half-maximal inhibitory concentration (IC50) in [5] was > 25 µM.
Turning to `COc1ccc2c(c1)c(CC(=O)O)c(C)n2C(=O)c1ccc(Cl)cc1`, the results for the ID50 (in [6]; in test [12]; in the test on Crotalus adamanteus [8]) were > 30 µM, > 25 µM and > 1000 µM, respectively.
For the molecule `O=C(/C=C\N(O)Cc1ccc(-c2ccccc2)cc1)c1ccc(F)cc1`, the IC50 amounted to 5.2 µM in test [4] and 3 µM in test [5].
The molecule `O=C(/C=C\N(O)Cc1ccc(-c2ccccc2)cc1)c1ccco1` had an IC50 in [5] of 3.1 µM.

The values are drawn from ChEMBL document CHEMBL1125338, “Synthesis, chemical, and biological properties of vinylogous hydroxamic acids: dual inhibitors of 5-lipoxygenase and IL-1 biosynthesis” (J Med Chem, 1992).
